Measured values taken from ChEMBL document CHEMBL3244138, “New antiarrhythmic agents. 3. Primary beta-amino anilides” (J Med Chem, 1979).
Activity calls are given as the source filed them. The calls are words filed in the database; no cut-off is given here.

Columns and labels:
[1] = test system: Mus musculus; assay: Toxicity in mouse assessed as mortality at 100 mg/kg, sc measured up to 20 mins; assay type: organism-based; design: dose 100 mg/kg, route subcutaneous; conditions: in vivo
In short: (§1)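 Preliminary screen: drug dissolved in 0.9% saline and given subcutaneously at 100 mg/kg to groups of 10 mice. Animals were watched for 20 min for ataxia, convulsions, loss of righting reflex or death. Each sign was recorded as the number of animals affected out of 10 tested.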

[2] = test system: Mus musculus; assay: Antiarrhythmic activity in mouse assessed as protection against chloroform-induced fibrillation at 100 mg/kg, sc; assay type: functional, organism-based; design: dose 100 mg/kg; conditions: Heart
In short: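 Preliminary screen: single 100 mg/kg sc dose in 0.9% saline to 10 mice. After 20 min, each mouse was held in chloroform-saturated air until respiration ceased, and the thorax was opened at once. A mouse counted as protected if ventricular contractions were coordinated rather than fibrillating. Read-out is the number protected of 10.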

[3] = test system: Canis familiaris; assay: Toxicity in iv dosed left anterior descending coronary artery ligated myocardial infarction model of dog assessed as dose required to cause toxic effect; assay type: organism-based, Canis lupus familiaris; conditions: in vivo
[4] = test system: Canis familiaris; assay: Antiarrhythmic activity in left anterior descending coronary artery ligated myocardial infarction model of dog assessed as mean arterial blood pressure at 0.5 mg/kg/min, iv; assay type: functional, Canis lupus familiaris
In short: (§2)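 Dogs with myocardial infarction from two-step ligation of the left anterior descending coronary artery were studied the day after ligation and given a drug infusion. Control percent ventricular ectopic beats, ventricular rate (beats/min) and mean arterial pressure (mmHg) were taken before infusion. Clearing values and dose were taken at the time of lowest ectopic-beat incidence; results are means and SD of 3–14 experiments.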

[5] = test system: Canis familiaris; assay: Antiarrhythmic activity in left anterior descending coronary artery ligated myocardial infarction model of dog assessed as clearing value of ventricular rate at 0.5 mg/kg/min, iv; assay type: functional, Canis lupus familiaris, Heart; in short: as §2
[6] = test system: Mus musculus; assay: Ratio of lidocaine ED50 to compound ED50 for antiarrhythmic activity sc dosed mouse assessed as protection against chloroform-induced fibrillation; assay type: functional, Heart
[7] = test system: Mus musculus; assay: Toxicity in mouse assessed as convulsion at 100 mg/kg, sc measured up to 20 mins; assay type: organism-based; design: dose 100 mg/kg, route subcutaneous; conditions: in vivo; in short: as §1
[8] = test system: Mus musculus; assay: Toxicity in mouse assessed as loss of righting reflex at 100 mg/kg, sc measured up to 20 mins; assay type: organism-based; design: dose 100 mg/kg, route subcutaneous; conditions: in vivo; in short: as §1
[9] = test system: Mus musculus; assay: Toxicity in mouse assessed as ataxia at 100 mg/kg, sc measured up to 20 mins; assay type: organism-based; design: dose 100 mg/kg, route subcutaneous; conditions: in vivo; in short: as §1
[10] = test system: Canis familiaris; assay: Antiarrhythmic activity in iv dosed left anterior descending coronary artery ligated myocardial infarction model of dog assessed as dose required for reduction of ectopic beats to <= 5%; assay type: functional, Canis lupus familiaris, Heart; in short: as §2
[11] = test system: Mus musculus; assay: Antiarrhythmic activity in sc dosed mouse assessed as protection against chloroform-induced fibrillation; assay type: functional; conditions: Heart
In short: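 Mice (10 per dose) got at least three sc doses in 0.9% saline, chosen for low to high protection. After 20 min, chloroform vapour was given until respiration stopped, then fibrillation versus coordinated ventricular contraction was scored visually.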

[12] = test system: Canis familiaris; assay: Antiarrhythmic activity in left anterior descending coronary artery ligated myocardial infarction model of dog assessed as clearing value of ventricular ectopic beats at 0.5 mg/kg/min, iv; assay type: functional, Canis lupus familiaris, Heart; in short: as §2
[13] = test system: Canis familiaris; assay: Toxicity in iv dosed left anterior descending coronary artery ligated myocardial infarction model of dog assessed as dose required to cause death; assay type: organism-based, Canis lupus familiaris; conditions: in vivo
In short: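 Baseline ectopic beats, ventricular rate and mean arterial pressure were recorded before drug infusion. Infusion was stopped at a toxic level, and the cumulative dose in mmol/kg causing death was recorded.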

[14] = Oral bioavailability in dog; assay type: ADME, organism-based, Canis lupus familiaris; conditions: in vivo
[15] = test system: Mus musculus; assay: Toxicity in mouse assessed as loss of righting reflex at 200 mg/kg, sc measured up to 20 mins; assay type: organism-based; design: dose 200 mg/kg, route subcutaneous; conditions: in vivo
In short: (§3)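 Mice (10 per dose) received drug sc in 0.9% saline and were watched for 20 min for ataxia, convulsions, loss of righting reflex and death, before chloroform exposure. Read-out is the number affected of 10 tested.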

[16] = test system: Mus musculus; assay: Toxicity in mouse assessed as ataxia at 200 mg/kg, sc measured up to 20 mins; assay type: organism-based; design: dose 200 mg/kg, route subcutaneous; conditions: in vivo; in short: as §3
[17] = test system: Canis familiaris; assay: Toxicity in left anterior descending coronary artery ligated myocardial infarction model of dog at […], iv; assay type: organism-based, Canis lupus familiaris; conditions: in vivo
[18] = test system: Canis familiaris; assay: Toxicity in iv dosed left anterior descending coronary artery ligated myocardial infarction model of dog at 0.20 mmol/kg, iv; assay type: organism-based, Canis lupus familiaris; conditions: in vivo
[19] = test system: Canis familiaris; assay: Toxicity in iv dosed left anterior descending coronary artery ligated myocardial infarction model of dog at 0.25 mmol/kg, iv; assay type: organism-based, Canis lupus familiaris; conditions: in vivo
[20] = test system: Canis familiaris; assay: Toxicity in iv dosed left anterior descending coronary artery ligated myocardial infarction model of dog assessed as dose required to cause convulsion; assay type: organism-based, Canis lupus familiaris; conditions: in vivo
[21] = test system: Canis familiaris; assay: Cardiovascular toxicity in iv dosed left anterior descending coronary artery ligated myocardial infarction model of dog; assay type: organism-based, Canis lupus familiaris; conditions: in vivo

SMILES | Activity [1] | Activity [4] [mmHg] | Activity [5] [bpm] | Ratio ED50 [6] | Activity [7] | Activity [8] | Activity [9] | Activity [10] [mmol/kg] | ED50 [11] [µmol/kg] | Activity [12] [%] | other results
CCN(CC)CC(=O)Nc1c(C)cccc1C [LIDOCAINE] | Non-toxic | 101 | 133 | 1 | Toxic | Toxic | Toxic | 0.21 | 260 | 4 | Activity [2]: Active; Activity [3]: 0.27 mmol/kg
Cc1cccc(C)c1NC(=O)CC(C)(C)N.Cl | Non-toxic | 95 | 138 | 1 | Non-toxic | Non-toxic | Non-toxic | 0.04 | 250 | 39 | Activity [13]: 0.17 mmol/kg
CCc1cccc(C)c1NC(=O)CCN.Cl | Non-toxic | – | – | 0.1 | Non-toxic | Non-toxic | Non-toxic | – | 1990 | – | –
CCN(C(=O)CC(C)N)c1c(C)cccc1C.O.O=C(O)C(O)C(O)C(=O)O (centres undefined) | – | – | – | – | Toxic | – | Toxic | – | – | – | –
Cc1cccc(C)c1N(C)C(=O)CC(C)N.O.O=C(O)C(O)C(O)C(=O)O (centres undefined) | Non-toxic | – | – | – | – | Non-toxic | Toxic | – | – | – | –
Cc1cccc(C)c1NC(=O)C(C)N (centres undefined) [TOCAINIDE] | Non-toxic | 108 | 148 | 0.2 | Non-toxic | Non-toxic | – | 0.32 | 1300 | 2 | Activity [3]: 0.3 mmol/kg
Cc1cccc(C)c1NC(=O)CC(C)N.Cl (centres undefined) | Non-toxic | 97 | 148 | 0.6 | Non-toxic | Non-toxic | Non-toxic | 0.1 | 460 | 0 | Activity [3]: 0.33 mmol/kg; bioavailability [14]: > 90%
Cc1cccc(C)c1N(C)C(=O)CCN.Cl.O | Non-toxic | – | – | – | Non-toxic | Non-toxic | Non-toxic | – | – | – | Activity [2]: inactive; Activity [15]: Non-toxic; Activity [16]: Toxic
CCc1cccc(C)c1NC(=O)CC(C)N.Cl (centres undefined) | Non-toxic | – | – | 0.5 | Non-toxic | Non-toxic | Non-toxic | – | 540 | – | –
Cc1cccc(C)c1NC(=O)CCN.Cl | Non-toxic | 85 | 120 | 0.5 | Non-toxic | Non-toxic | Non-toxic | 0.23 | 560 | 5 | Activity [17]: Non-toxic
CCN(CC)CCC(=O)Nc1c(C)cccc1C | Non-toxic | 115 | 132 | 0.9 | – | Non-toxic | Toxic | 0.01 | 280 | 15 | Activity [18]: Toxic; Activity [19]: Toxic; Activity [20]: 0.04 mmol/kg; Activity [21]: Toxic
CCC(N)CC(=O)Nc1c(C)cccc1C.Cl (centres undefined) | Non-toxic | – | – | 0.7 | Non-toxic | Non-toxic | Non-toxic | – | 380 | – | –
